Among the data in ChEMBL document CHEMBL4428122, “Design, synthesis, and biological characterization of novel PEG-linked dimeric modulators for CXCR4” (Bioorg Med Chem, 2016) are Activity values, retold here.

For the assay, the target named is C-X-C chemokine receptor type 4 (Homo sapiens, UniProt P61073). The assay is described as follows: Agonist activity at CXCR4 in human SupT1 cells assessed as increase Ca2+ influx at 2 uM by fura-2/AM dye-based fluorescence analysis. The assay is classed as functional, cell-based. The essentials: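 They were loaded at 10^7 cells/mL with 2 μM fura-2/AM and 5 μM probenecid for 30 min, then resuspended at 2 × 10^6 cells/mL. After a 2 min baseline, peptide was added. Ex 340/380 nm, em 510 nm.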

Activity calls are given as the source filed them. No cut-off for these calls is given here.

Sequence of C-X-C chemokine receptor type 4 (P61073 whole entry): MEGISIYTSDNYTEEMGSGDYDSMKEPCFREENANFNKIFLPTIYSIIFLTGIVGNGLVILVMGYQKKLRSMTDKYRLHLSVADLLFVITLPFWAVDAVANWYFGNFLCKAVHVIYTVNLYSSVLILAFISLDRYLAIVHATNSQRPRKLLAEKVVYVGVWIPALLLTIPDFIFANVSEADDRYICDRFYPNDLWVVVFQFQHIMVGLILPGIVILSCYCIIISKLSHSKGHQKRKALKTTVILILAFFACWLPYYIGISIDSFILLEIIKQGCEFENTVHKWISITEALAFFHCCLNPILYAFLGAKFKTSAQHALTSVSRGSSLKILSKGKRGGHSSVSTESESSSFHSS

With `CC(C)C[C@@H](N)C(=O)NCC(=O)N[C@H](C)C(=O)N[C@H](CO)C(=O)N[C@H](Cc1c[nH]c2ccccc12)C(=O)N[C@H](Cc1cnc[nH]1)C(=O)N[C@H](CCCNC(=N)N)C(=O)N1CCC[C@@H]1C(=O)N[C@H](CC(=O)O)C(=O)N[C@H](CCCCN)C(=O)NCCOCCOCCOCCC(=O)N[C@@H](CCCCNC(=O)CCOCCOCCOCCNC(=O)[C@H](CCCNC(=N)N)NC(=O)[C@H](Cc1ccc(O)cc1)NC(=O)[C@H](CO)NC(=O)[C@H](CC(C)C)NC(=O)[C@H](CO)NC(=O)[C@@H](NC(=O)[C@@H]1CCCN1C(=O)[C@@H](N)CCCCN)C(C)C)C(N)=O`, the result was Active.
